From PMC11601626 (bioRxiv, 2024)
Numbering of substitutions follows the chain as printed. Numbers in names are those of the source.

Key:
[1] = target: unmodified biotinylated nucleosome (EpiCypher) (human) (UniProt P68431); assay: BLI
[2] = system: HCT116 cells; assay: Live-cell imaging growth analysis; assay type: cell-based, human; settings: ∆PHRF1 HCT116 cells, complemented; no zeocin; Incucyte, one week; n = 3
In short: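 Control+EV, ∆PHRF1+EV and WT- or P221L-complemented ∆PHRF1 lines were grown in McCoy's 5A with 10% FBS and penicillin/streptomycin at 37°C, 5% CO₂. They were harvested near 70% confluence and seeded at 1,000 cells/well in biological triplicate. Imaging began immediately: every 4 h for one week, 10X objective, four fields per well. Confluence was scored as percentage of area occupied by cells.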

[3] = system: HCT116 cells; assay: Colony formation assay under zeocin; assay type: cell-based, human; settings: ∆PHRF1 HCT116 cells, complemented; effect greater with WT than P221L
In short: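 Cells were Control+EV, ∆PHRF1+EV, and ∆PHRF1 complemented with 3XFlag-PHRF1 WT or P221L. They were harvested near 70% confluence and seeded at 500 cells/well in biological triplicate, then left to adhere overnight at 37°C. Medium was replaced with zeocin at 0, 0.375, 0.75 and 1.5 µg/mL for 9 days undisturbed. Cells were fixed in 4% formaldehyde and stained with 0.5% crystal violet; growth area was measured per imaged well.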

[4] = system: HeLa cells (control and ∆PHRF1); assay: Zeocin DNA damage recovery assay, γH2A.X intensity/nucleus, HeLa; assay type: cell-based, human; settings: qGAM; 50 μg/mL zeocin 30 minutes, washout 0-26 h; p-value 4.79x10-5 (Wald)
[5] = system: GST-PHRF1^RP(P221L); assay: Histone peptide microarray with GST-PHRF1^RP; assay type: binding, human; settings: over 300 differentially-modified histone peptides
[6] = system: differentially modified biotinylated nucleosomes; assay: Nucleosome pulldown assay; assay type: binding; settings: 2.5 pmol protein, 12.5 pmol nucleosomes, pH 7.5, 4°C overnight
In short: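 Binding buffer: 50 mM Tris-HCl pH 7.5, 150 mM NaCl, 0.5% BSA, 0.1% NP-40, 10% glycerol. GST-PHRF1 RP, PHD or RP(P221L) was mixed with the modified biotinylated nucleosomes. Beads were washed three times in binding buffer, 5 min each at 4°C with rotation, then taken up in SDS loading dye. Immunoblots used anti-GST for PHRF1 and anti-H3 for nucleosome presence.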

[7] = system: H3 (1–20)-FAM; assay: Histone peptide fluorescence polarization; assay type: binding; settings: protein 50 to 0.0061 μM, pH 8.0, KD n.d.
[8] = system: biotinylated unmodified nucleosomes; assay: Biolayer interferometry; assay type: binding; settings: BLI; protein 25 to 1.625 μM; pH 7.0; 37°C; KD n.d.
[9] = system: differentially modified biotinylated nucleosomes; assay: dCypher nucleosome alphascreen binding assay; settings: GST-PHRF1^RP 3 nM, nucleosomes 10 nM, duplicate

“GST-PHRF1^RP (RING-PHD region of PHRF1, residues 107-232) (from UniProt Q9P1Y6 107-232) (domain or fragment)” gave a Kd [1] of 1010 nM.

For “3XFlag-PHRF1^P221L: 3XFlag-tagged PHRF1 P221L mutant expressed by lentivirus in HCT116 ∆PHRF1 cells”, the “rescue of growth under normal conditions, in words” value [2] was “partially rescuing the growth phenotype” and the “rescue of colony growth at 0.375 μg/mL zeocin, in words” value [3] was “partial rescue of growth”.

“3XFlag-PHRF1^WT: N-terminally 3XFlag-tagged PHRF1 expressed by lentivirus in HCT116 ∆PHRF1 cells” was tested, and the “rescue of growth under normal conditions, in words” value [2] was “largely rescued the growth defects” and the “rescue of colony growth at 0.375 μg/mL zeocin, in words” value [3] was “partial rescue of growth”.

`Cc1c(N)nc([C@H](CC(N)=O)NC[C@H](N)C(N)=O)nc1C(=O)N[C@H](C(=O)N[C@H](C)[C@@H](O)[C@H](C)C(=O)N[C@H](C(=O)NCCC1=N[C@@H](c2nc(C(=O)NCCCCN=C(N)N)cs2)CS1)[C@@H](C)O)[C@@H](O[C@@H]1O[C@@H](CO)[C@@H](O)[C@H](O)[C@@H]1O[C@H]1O[C@H](CO)[C@@H](O)[C@H](OC(N)=O)[C@@H]1O)c1cnc[nH]1` [zeocin, phleomycin D1] was tested, and the “Parametric Coefficient, γH2A.X intensity/nucleus, ∆PHRF1 vs Control” value [4] was −345.25.

B1: GST-PHRF1^RP(P221L): GST-PHRF1^RP with P221 mutated to leucine (protein)
chain: SCPICLNAFRDQAVGTPENCAHYFCLDCIVEWSKNANSCPVDRTLFKCICIRAQFGGKILRKIPVENTKASEEEEDPTFCEVCGRSDREDRLLLCDGCDAGYHMECLDPPLQEVLVDEWFCPECAA
modifications: left off: GST, end not stated, kept
In the case of B1, the “binding to histone peptides, in words” value [5] is reported as “virtually no binding to any histone peptide on the microarray”, the “nucleosome interaction of P221L mutant, in words” value [6] is reported as “abolished all nucleosome interaction” and the “binding to H3 1–20(FAM), in words” value [7] is reported as “little to no observable binding”. The “binding to nucleosomes, in words” value [8] was “no detectable binding to nucleosomes”.

B2: GST-PHRF1^RP: GST-tagged PHRF1 RING-PHD region, residues 107–232 of PHRF1 (protein)
chain: B1 chain with L115P
modifications: left off: GST, end not stated, kept
B2 was tested, and the “nucleosome binding, H3K9me3 versus unmodified, in words” value [9] was “heightened binding”.
